Test system: calf thymus double-stranded DNA (dsDNA)
Assay: Thermal transition of DNA
Format: binding
Settings: 15 μM compound, calf thymus dsDNA 6 μg/ml, pH 7.0
Summary of the method: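 Calf thymus dsDNA (6 μg/ml) in 0.1 M sodium phosphate pH 7.0 with 1% DMSO was tested with or without test compound, with ethidium bromide as intercalator control. Samples were equilibrated at 78 °C for 10 min, then raised 1 °C every 2 min. Absorbance was recorded on a spectrophotometer with a thermoelectric cell holder, and compound-only absorbance was subtracted to give Tm.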

## CC[n+]1c(-c2ccccc2)c2cc(N)ccc2c2ccc(N)cc21 [ethidium bromide, reference compound]
  effect on melting temperature (Tm) / thermal transition of dsDNA: clear shift of thermal transition

— paper PMC2943143 (Biochemical pharmacology, 2010)
